This note sets out measurements from ChEMBL document CHEMBL5038571, “Design and Synthesis of EZH2-Based PROTACs to Degrade the PRC2 Complex for Targeting the Noncatalytic Activity of EZH2” (J Med Chem, 2021).

In assay [1] the target is T1, Protein cereblon/Histone-lysine N-methyltransferase EZH2 (Homo sapiens) (UniProt Q15910+Q96SW2). The assay can be described thus: PROTAC activity at CRBN E3 ligase/EZH2 in PRC2 complex in human DU-145 cells assessed as reduction in H3K27me3 level at 1 uM incubated for 48 hrs by Western blot analysis. It counts as cell-based. An outline of the steps: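 Cancer cell lines exposed to 1 μM compound for 48 h. Lysates immunoblotted (SDS-PAGE, nitrocellulose, 5% milk block, primary antibody overnight at 4 °C) for EZH2, SUZ12, EED, RbAp48 and H3K27me3. Bands quantified by densitometry and normalized to GAPDH.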
T1 sequence (Q15910 whole entry, looked up): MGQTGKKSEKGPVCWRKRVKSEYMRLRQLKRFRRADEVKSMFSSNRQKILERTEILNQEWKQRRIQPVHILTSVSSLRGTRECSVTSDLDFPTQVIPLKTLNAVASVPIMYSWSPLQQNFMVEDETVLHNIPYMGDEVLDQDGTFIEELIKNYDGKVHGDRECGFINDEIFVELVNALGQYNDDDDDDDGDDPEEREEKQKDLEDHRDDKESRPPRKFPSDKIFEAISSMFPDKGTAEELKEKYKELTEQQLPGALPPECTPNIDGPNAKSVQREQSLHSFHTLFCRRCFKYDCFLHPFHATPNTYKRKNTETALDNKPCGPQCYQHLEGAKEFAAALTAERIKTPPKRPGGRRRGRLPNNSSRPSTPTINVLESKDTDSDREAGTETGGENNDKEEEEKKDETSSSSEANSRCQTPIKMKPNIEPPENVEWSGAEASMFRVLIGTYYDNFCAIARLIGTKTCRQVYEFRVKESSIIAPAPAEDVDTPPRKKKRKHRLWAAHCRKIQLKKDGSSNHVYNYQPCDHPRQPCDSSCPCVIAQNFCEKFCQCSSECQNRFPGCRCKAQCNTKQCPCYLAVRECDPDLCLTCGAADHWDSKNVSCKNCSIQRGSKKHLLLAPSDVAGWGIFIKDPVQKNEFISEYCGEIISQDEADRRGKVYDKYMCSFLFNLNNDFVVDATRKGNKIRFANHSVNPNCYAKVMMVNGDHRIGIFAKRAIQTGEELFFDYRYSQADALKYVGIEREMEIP
T1 sequence (Q96SW2 whole entry, looked up): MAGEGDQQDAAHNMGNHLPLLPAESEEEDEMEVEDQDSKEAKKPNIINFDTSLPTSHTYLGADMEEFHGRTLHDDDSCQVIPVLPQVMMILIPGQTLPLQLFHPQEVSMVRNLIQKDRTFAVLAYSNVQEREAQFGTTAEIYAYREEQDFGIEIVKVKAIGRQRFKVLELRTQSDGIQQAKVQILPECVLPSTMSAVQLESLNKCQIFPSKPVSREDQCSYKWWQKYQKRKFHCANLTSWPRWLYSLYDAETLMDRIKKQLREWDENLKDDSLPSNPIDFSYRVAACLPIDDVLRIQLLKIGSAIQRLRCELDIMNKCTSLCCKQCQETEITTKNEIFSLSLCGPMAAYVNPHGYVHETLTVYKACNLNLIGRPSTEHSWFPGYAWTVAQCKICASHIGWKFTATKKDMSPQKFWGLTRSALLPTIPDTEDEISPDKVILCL

Assay [2] deals with T1, Protein cereblon/Histone-lysine N-methyltransferase EZH2 (Homo sapiens). In words: PROTAC activity at CRBN E3 ligase/EZH2 in PRC2 complex in human WSUDLCL2 cells assessed as induction of EZH2 degradation by measuring reduction in EZH2 protein level at 1 uM measured after 48 to 72 hrs by Western blot analysis. The assay is classed as cell-based. As to conditions: time 48-72 hrs. On the technique in general: In western blotting, separated proteins are transferred to a membrane and probed.

Another assay concerns WSUDLCL2. The assay can be described thus: Antiproliferative activity against human WSUDLCL2 cells harboring EZH2-Y641F mutant assessed as inhibition of cell growth at 10 uM incubated for 9 days by optical microscopic analysis. It counts as functional, cell-based. As to conditions: time 9.0 day. The essentials:
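WSU-DLCL-2 cells seeded at 5 × 10³ per well, incubated 24 h, then exposed to 10 μM compound for 9 days with medium refreshed. Cells photographed and counted on days 1, 3, 5, 7 and 9. Mean SD of three independent experiments, t-test versus DMSO.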

The target of assay [3] is T1, Protein cereblon/Histone-lysine N-methyltransferase EZH2 (Homo sapiens). In words: PROTAC activity at CRBN E3 ligase/EZH2 in PRC2 complex in human WSUDLCL2 cells assessed as induction of EZH2 degradation at 1 uM incubated for 48 hrs by Western blot analysis relative to control. It counts as cell-based. An outline of the steps:
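WSU-DLCL-2 cells exposed to 1 μM compound for 48 h, with DMSO-treated cells as control. Bands quantified by densitometry and normalized to GAPDH. Mean SD from three independent experiments, t-test versus DMSO.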

The target is the same in assay [4]. In words: PROTAC activity at CRBN E3 ligase/EZH2 in PRC2 complex in human LNCaP cells assessed as induction of SUZ12 degradation by measuring reduction in SUZ12 protein level at 1 uM incubated for 48 hrs by Western blot analysis. The assay is classed as cell-based. The essentials: (§1)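 Cells cultured in DMEM or RPMI 1640 with 10% FBS and 1% penicillin-streptomycin, 37 °C, 5% CO2; exposed to 1 μM compound for 48 h. Lysates run on SDS-PAGE and transferred to nitrocellulose. Blocked 2 h in 5% skim milk, primary antibody overnight at 4 °C, then secondary antibody. Chemiluminescent detection of PRC2 subunits and H3K27me3.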

For assay [5] the target is unchanged. In words: PROTAC activity at CRBN E3 ligase/EZH2 in PRC2 complex in human SU-DHL-6 cells assessed as induction of SUZ12 degradation by measuring reduction in SUZ12 protein level at 1 uM incubated for 48 hrs by Western blot analysis. The assay is classed as cell-based. An outline of the steps:
as §1

Assay [6] has the same target. In words: PROTAC activity at CRBN E3 ligase/EZH2 in PRC2 complex in human WSUDLCL2 cells assessed as effect on EZH2 mRNA expression at 1 uM incubated for 48 hrs by RT-qPCR analysis. The assay is classed as cell-based. The essentials: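 WSU-DLCL-2 cells treated 48 h with 1 μM compound. Total RNA extracted with Trizol and reverse-transcribed. SYBR qPCR run as 95 °C 30 s, then 40 cycles of 95 °C 6 s and 60 °C 20 s. PRC2 subunit mRNA normalized to the DMSO-treated group; mean SD, t-test.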

The test system of assay [7] is A549. The assay can be described thus: Downregulation of […] mRNA expression in human A549 cells at 10 uM incubated for 48 hrs by qRT-PCR analysis. It counts as functional, cell-based. The essentials: (§2)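 Cells treated 48 h. Total RNA extracted with Trizol, reverse-transcribed, and SYBR RT-qPCR run: 95 °C 30 s, then 40 cycles of 95 °C 6 s and 60 °C 20 s. mRNA normalized to the DMSO-treated group. Mean SD of three independent experiments, t-test versus DMSO.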

The target of assay [8] is T1, Protein cereblon/Histone-lysine N-methyltransferase EZH2 (Homo sapiens). In words: PROTAC activity at CRBN E3 ligase/EZH2 in PRC2 complex in human WSUDLCL2 cells assessed as induction of RbAp48 degradation incubated for 48 hrs by Western blot analysis. It counts as cell-based. Conditions: dose 1-10 µM.
In assay [9] the test system is A549. The assay can be described thus: Downregulation of ARL6IP mRNA expression in human A549 cells at 10 uM incubated for 48 hrs by qRT-PCR analysis. It counts as functional, cell-based. The essentials:
as §2

Assay [10] addresses T1, Protein cereblon/Histone-lysine N-methyltransferase EZH2 (Homo sapiens). In words: PROTAC activity at CRBN E3 ligase/EZH2 in PRC2 complex in human WSUDLCL2 cells assessed as reduction in H3K27me3 level at 10 uM incubated for 48 hrs by Western blot analysis. It counts as cell-based.
The target is the same in assay [11]. In words: PROTAC activity at CRBN E3 ligase/EZH2 in PRC2 complex in human SU-DHL-6 cells assessed as reduction in H3K27me3 level at 1 uM incubated for 48 hrs by Western blot analysis. It counts as cell-based. The essentials:
as §1

Assay [12] relates to A549. The assay can be described thus: Downregulation of TACC3 mRNA expression in human A549 cells at 10 uM incubated for 48 hrs by qRT-PCR analysis. The assay is classed as functional, cell-based. An outline of the steps: as §2
For orientation: Real-time PCR tracks product formation cycle by cycle.

Assay [13] addresses T1, Protein cereblon/Histone-lysine N-methyltransferase EZH2 (Homo sapiens). In words: PROTAC activity at CRBN E3 ligase/EZH2 in PRC2 complex in human WSUDLCL2 cells assessed as induction of EED degradation incubated for 48 hrs by Western blot analysis. As to conditions: dose 1-10 µM. It counts as cell-based.
Assay [14] has the same target. The assay can be described thus: PROTAC activity at CRBN E3 ligase/EZH2 in PRC2 complex in human WSUDLCL2 cells assessed as downregulation of EED expression at 1 uM pretreated with EPZ6438 for 4 hrs followed by compound addition and measured after 48 hrs by Western blot analysis. The assay is classed as cell-based. An outline of the steps:
(§3)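 WSU-DLCL-2 cells pretreated 4 h with the named inhibitor, then compound added and incubated a further 48 h. EZH2, SUZ12, EED and RbAp48 measured by western blot (nitrocellulose transfer, skim-milk block, primary antibody overnight at 4 °C, chemiluminescent detection).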

Assay [15] shares this target. The assay can be described thus: PROTAC activity at CRBN E3 ligase/EZH2 in PRC2 complex in human WSUDLCL2 cells assessed as downregulation of EED expression at 1 uM pretreated with MLN4924 for 4 hrs followed by compound addition and measured after 48 hrs by Western blot analysis. It counts as cell-based. The essentials: as §3
The subject of assay [16] is A549. In words: Antiproliferative activity against EZH2-knockdown human A549 cells assessed as inhibition of cell growth at 10 uM treated for 9 days by optical microscopic analysis. It counts as functional, cell-based. Conditions: time 9.0 day. The essentials:
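Cells seeded at 5 × 10³ per well, grown 24 h, then exposed to compound at 10 μM for 9 days with medium refreshed. Cells were photographed and counted on days 1, 3, 5, 7 and 9. For lines 1-2, EZH2-targeting or control shRNA was induced in the cells. Mean SD of three independent experiments; t-test against control.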

Assay [17] addresses T1, Protein cereblon/Histone-lysine N-methyltransferase EZH2 (Homo sapiens). The assay can be described thus: PROTAC activity at CRBN E3 ligase/EZH2 in PRC2 complex in human WSUDLCL2 cells assessed as induction of RbAp48 degradation at 10 uM incubated for 48 hrs by Western blot analysis. It counts as cell-based.
The subject of the next assay is Pfeiffer. The assay can be described thus: Upregulation of ADRB2 mRNA expression in human Pfeiffer cells at 1 uM incubated for 48 hrs by qRT-PCR analysis. It counts as functional, cell-based. An outline of the steps:
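WSU-DLCL-2 or Pfeiffer cells treated 48 h. Trizol RNA extraction, reverse transcription, SYBR qPCR (95 °C 30 s; 40 cycles of 95 °C 6 s, 60 °C 20 s). mRNA normalized to DMSO-treated cells; mean ± SD of three independent experiments, t-test.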

The source made the active and inactive calls. The calls are words filed in the database; no cut-off is given here.

Turning to `CCN(c1cc(-c2ccc(CN3CCN(CCCCCCCOc4cccc5c4C(=O)N(C4CCC(=O)NC4=O)C5=O)CC3)cc2)cc(C(=O)NCc2c(C)cc(C)[nH]c2=O)c1C)C1CCOCC1` (centres undefined), the outcome (in assay [1]; in [2]; in the assay on WSUDLCL2; in [4]; in [5]; in the assay with A549 [7]) was Active. For the same compound, the result (with A549 [9]; in assay [11]; with A549 [12]; in the assay on A549 [16]; with Pfeiffer) was Active. The Activity in assay [3] is 72%; in [8], “Dose-Dependent Effect”; in assay [13], “Dose-Dependent Effect”. The result in [6], in [10], in [14], in assay [15] and in assay [17] was inactive.
